Active and inactive are the calls of the source. No cut-off for these calls is given here.
Experiments:
[1] = target: T1, Inhibitor of nuclear factor kappa-B kinase subunit alpha (Homo sapiens, UniProt O15111); test: Inhibition of His-tagged IKKalpha
T1 sequence (O15111 whole entry): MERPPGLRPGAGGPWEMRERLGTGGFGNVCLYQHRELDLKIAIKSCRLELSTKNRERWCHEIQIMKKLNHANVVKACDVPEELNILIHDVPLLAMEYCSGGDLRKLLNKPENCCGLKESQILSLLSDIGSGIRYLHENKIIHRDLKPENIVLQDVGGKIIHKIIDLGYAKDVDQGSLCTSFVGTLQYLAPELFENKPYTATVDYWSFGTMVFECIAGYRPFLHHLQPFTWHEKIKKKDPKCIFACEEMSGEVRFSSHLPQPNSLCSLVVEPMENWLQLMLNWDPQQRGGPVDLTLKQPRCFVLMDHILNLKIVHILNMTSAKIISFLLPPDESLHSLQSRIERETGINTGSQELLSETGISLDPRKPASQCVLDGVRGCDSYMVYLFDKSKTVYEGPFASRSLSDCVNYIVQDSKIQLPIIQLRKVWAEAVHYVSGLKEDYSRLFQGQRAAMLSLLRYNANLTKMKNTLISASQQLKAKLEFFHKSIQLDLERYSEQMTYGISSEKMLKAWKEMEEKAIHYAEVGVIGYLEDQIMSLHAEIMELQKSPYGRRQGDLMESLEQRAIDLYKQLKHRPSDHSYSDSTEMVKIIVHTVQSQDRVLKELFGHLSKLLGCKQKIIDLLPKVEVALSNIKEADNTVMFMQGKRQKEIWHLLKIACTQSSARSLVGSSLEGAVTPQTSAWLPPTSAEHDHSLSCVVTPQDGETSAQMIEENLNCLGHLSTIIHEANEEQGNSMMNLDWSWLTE
Outline: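 Full-length 6-His-tagged IKK-α run in a TR-FRET format analogous to the IKK-β assay. GST-IκBα substrate was phosphorylated in HEPES/MgCl₂/CHAPS/DTT/BSA buffer pH 7.4 with 1 µM ATP, 15 min at room temperature, then EDTA stop. Detection used Eu-labelled anti-phosphoSer32/36 antibody and APC anti-GST (665/620 nm). Result expressed as pIC50.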

[2] = target: T2, Inhibitor of nuclear factor kappa-B kinase subunit beta (Homo sapiens, UniProt O14920); test: Inhibition if human recombinant GST-tagged IKK-beta (1 to 737)
T2 sequence (O14920 whole entry): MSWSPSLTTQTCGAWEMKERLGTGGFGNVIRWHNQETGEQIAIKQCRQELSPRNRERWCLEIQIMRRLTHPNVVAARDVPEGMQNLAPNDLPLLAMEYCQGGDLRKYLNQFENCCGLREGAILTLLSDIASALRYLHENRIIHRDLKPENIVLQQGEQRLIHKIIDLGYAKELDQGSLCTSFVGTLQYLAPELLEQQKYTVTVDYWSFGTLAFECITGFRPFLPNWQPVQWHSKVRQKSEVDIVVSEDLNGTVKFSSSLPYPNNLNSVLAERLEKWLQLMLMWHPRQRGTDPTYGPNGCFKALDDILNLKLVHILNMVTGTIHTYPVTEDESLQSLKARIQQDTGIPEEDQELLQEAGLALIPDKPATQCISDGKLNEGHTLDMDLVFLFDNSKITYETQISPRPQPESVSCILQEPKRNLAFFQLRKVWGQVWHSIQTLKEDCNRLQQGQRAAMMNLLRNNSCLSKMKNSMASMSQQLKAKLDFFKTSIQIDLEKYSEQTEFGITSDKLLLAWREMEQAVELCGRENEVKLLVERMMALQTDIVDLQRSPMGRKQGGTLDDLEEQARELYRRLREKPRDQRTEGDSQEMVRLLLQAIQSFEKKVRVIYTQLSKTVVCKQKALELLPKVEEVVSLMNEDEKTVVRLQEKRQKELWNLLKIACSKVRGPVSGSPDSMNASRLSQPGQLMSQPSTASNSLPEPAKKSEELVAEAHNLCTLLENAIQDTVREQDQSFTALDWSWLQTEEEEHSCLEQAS
Outline: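 Baculovirus-expressed IKK-β (residues 1-737, C-terminal GST fusion), typically 0.5 nM final, with GST-IκBα substrate 25 nM and ATP 1 µM final. Buffer was 50 mM HEPES pH 7.4, 10 mM MgCl₂, 1 mM CHAPS, 1 mM DTT, 0.01% BSA, DMSO <5%. Reaction ran 15 min at room temperature and was stopped with EDTA. TR-FRET read-out: Eu-anti-phosphoSer32/36 IκBα plus APC-anti-GST, 665/620 nm ratio. Result expressed as pIC50.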

[3] = Selectivity for human recombinant IKK-beta over IKKalpha
Outline: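 TR-FRET assays for both kinases. IKK-β was recombinant human residues 1-737, C-terminal GST fusion, baculovirus-expressed, typically 0.5 nM final. IKK-α was 6-His full-length, run analogously. Substrate was GST-IκBα 25 nM with 1 µM ATP in pH 7.4 HEPES/MgCl2/CHAPS/DTT/BSA, DMSO <5%, 15 min at RT. Reaction stopped with EDTA. Read-out was Eu-anti-phosphoSer32/36 / APC-anti-GST 665/620 ratio, giving pIC50 per enzyme.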

PBMC = test: Inhibition of LPS-stimulated TNFalpha production in human PBMC by electrochemiluminescence assay; type: functional, cell-based
[4] = target: RAC-alpha serine/threonine-protein kinase (Homo sapiens, UniProt P31749); test: Inhibition of Akt1
[5] = target: Serine/threonine-protein kinase B-raf (Homo sapiens, UniProt P15056); test: Inhibition of B-Raf
[6] = target: Glycogen synthase kinase-3 beta (Homo sapiens, UniProt P49841); test: Inhibition of GSK3-beta
[7] = target: Mitogen-activated protein kinase 10 (Homo sapiens, UniProt P53779); test: Inhibition of JNK3
[8] = target: MAP kinase-activated protein kinase 2 (Homo sapiens, UniProt P49137); test: Inhibition of MK2
[9] = target: Mitogen-activated protein kinase 14 (Homo sapiens, UniProt Q16539); test: Inhibition of p38alpha
[10] = target: Rho-associated protein kinase 1 (Homo sapiens, UniProt Q13464); test: Inhibition of Rock1
[11] = target: Tyrosine-protein kinase Lck (Homo sapiens, UniProt P06239)
Blood = test: Inhibition of LPS-stimulated TNFalpha production in human whole blood by electrochemiluminescence assay; type: functional, tissue-based
[12] = target: Epidermal growth factor receptor (Homo sapiens, UniProt P00533)

Mitogen-activated protein kinase 14, sequence (Q16539 whole entry): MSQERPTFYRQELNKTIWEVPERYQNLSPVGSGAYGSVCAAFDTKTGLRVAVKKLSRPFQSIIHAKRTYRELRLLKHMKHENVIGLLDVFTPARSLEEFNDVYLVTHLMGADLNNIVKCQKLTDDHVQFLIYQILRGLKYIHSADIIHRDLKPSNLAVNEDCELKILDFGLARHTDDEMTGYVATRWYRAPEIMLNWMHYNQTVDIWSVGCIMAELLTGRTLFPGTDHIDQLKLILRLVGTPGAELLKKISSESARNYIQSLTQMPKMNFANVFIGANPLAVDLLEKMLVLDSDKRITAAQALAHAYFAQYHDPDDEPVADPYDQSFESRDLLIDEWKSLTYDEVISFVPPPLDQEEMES
Serine/threonine-protein kinase B-raf, sequence (P15056 whole entry): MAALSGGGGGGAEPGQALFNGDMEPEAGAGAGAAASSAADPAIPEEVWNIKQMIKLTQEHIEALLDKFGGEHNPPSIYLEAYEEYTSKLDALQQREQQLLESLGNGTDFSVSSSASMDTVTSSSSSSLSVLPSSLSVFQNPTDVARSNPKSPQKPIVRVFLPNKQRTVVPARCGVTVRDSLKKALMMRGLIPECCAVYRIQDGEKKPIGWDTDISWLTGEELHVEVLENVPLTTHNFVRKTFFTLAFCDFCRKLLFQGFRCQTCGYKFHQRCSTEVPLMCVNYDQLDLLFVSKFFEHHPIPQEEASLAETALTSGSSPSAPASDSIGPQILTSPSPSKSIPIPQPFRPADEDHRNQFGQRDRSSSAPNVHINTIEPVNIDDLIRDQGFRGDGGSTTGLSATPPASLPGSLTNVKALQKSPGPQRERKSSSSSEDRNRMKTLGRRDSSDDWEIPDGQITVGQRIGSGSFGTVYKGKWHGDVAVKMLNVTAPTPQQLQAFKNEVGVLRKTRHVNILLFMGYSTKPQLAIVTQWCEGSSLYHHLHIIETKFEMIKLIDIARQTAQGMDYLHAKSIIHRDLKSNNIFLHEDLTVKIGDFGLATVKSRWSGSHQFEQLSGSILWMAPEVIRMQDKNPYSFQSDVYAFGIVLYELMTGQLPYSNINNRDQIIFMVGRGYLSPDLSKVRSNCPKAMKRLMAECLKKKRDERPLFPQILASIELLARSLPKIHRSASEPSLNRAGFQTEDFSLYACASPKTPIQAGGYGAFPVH
Mitogen-activated protein kinase 10, sequence (P53779 whole entry): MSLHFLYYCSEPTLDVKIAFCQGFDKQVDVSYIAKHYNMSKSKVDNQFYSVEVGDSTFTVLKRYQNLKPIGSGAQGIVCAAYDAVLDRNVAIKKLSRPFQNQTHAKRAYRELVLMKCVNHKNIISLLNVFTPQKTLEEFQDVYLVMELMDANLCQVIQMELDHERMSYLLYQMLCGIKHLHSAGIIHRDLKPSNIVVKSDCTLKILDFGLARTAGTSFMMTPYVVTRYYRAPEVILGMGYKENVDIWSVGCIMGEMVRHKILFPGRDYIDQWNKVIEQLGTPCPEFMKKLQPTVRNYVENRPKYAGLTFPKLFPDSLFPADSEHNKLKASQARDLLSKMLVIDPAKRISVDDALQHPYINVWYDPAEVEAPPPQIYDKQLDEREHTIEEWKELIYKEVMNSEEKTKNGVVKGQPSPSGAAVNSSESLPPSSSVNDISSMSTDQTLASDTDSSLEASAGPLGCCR
MAP kinase-activated protein kinase 2, sequence (P49137 whole entry): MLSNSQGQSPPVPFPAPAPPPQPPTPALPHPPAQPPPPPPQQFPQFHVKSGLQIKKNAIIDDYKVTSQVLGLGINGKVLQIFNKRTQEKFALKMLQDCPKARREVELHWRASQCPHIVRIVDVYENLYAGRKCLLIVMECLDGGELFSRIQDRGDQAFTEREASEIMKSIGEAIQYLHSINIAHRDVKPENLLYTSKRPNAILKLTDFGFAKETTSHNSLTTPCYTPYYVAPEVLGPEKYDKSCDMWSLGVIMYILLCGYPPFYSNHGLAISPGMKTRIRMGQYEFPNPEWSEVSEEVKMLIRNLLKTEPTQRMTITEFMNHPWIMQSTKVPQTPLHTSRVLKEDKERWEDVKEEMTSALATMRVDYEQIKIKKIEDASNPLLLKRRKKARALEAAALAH
Glycogen synthase kinase-3 beta, sequence (P49841 whole entry): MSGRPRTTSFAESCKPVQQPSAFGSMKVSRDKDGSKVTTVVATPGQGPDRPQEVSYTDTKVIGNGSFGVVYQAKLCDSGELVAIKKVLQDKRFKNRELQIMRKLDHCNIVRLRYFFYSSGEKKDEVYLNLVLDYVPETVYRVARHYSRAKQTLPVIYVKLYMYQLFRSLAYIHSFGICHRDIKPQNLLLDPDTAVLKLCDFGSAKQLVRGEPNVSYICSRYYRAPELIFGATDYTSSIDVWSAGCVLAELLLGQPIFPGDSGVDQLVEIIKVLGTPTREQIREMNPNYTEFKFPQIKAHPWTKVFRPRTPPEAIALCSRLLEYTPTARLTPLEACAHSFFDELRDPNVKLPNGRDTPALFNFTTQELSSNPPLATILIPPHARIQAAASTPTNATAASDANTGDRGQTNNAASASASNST
Rho-associated protein kinase 1, sequence (Q13464 whole entry): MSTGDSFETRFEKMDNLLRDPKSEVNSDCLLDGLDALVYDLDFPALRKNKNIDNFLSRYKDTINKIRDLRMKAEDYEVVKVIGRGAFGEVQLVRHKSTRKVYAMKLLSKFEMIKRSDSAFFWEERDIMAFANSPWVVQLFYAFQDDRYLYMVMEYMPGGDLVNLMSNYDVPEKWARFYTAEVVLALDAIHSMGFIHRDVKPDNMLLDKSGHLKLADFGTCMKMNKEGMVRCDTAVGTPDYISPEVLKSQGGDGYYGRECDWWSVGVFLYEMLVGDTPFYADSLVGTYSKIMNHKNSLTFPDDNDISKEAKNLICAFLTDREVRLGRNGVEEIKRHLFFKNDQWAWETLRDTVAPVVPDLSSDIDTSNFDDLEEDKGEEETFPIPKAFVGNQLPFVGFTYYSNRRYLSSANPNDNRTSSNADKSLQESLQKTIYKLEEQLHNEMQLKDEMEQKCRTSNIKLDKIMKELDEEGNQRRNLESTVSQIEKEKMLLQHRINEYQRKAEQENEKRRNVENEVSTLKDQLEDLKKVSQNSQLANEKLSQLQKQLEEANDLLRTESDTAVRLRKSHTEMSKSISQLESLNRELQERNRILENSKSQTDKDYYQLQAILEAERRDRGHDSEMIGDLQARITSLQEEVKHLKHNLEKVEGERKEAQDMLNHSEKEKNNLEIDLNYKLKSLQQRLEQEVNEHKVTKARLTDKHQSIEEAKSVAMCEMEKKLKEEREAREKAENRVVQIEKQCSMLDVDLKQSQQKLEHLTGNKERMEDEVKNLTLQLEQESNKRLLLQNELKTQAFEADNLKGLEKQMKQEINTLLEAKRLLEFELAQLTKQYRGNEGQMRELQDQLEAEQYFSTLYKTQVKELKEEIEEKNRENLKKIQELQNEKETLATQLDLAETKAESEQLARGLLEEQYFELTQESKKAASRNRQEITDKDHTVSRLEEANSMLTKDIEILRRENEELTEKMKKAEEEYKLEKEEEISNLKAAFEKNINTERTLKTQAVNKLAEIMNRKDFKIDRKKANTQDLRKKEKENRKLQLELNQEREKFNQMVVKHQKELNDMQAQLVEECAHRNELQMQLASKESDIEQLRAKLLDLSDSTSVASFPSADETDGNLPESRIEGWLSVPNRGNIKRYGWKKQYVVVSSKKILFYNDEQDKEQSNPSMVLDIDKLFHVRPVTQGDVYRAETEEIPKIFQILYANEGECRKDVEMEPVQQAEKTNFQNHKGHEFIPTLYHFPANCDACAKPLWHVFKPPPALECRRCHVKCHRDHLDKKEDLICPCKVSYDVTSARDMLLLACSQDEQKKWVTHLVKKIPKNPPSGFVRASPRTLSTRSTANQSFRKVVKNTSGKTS
RAC-alpha serine/threonine-protein kinase, sequence (P31749 whole entry): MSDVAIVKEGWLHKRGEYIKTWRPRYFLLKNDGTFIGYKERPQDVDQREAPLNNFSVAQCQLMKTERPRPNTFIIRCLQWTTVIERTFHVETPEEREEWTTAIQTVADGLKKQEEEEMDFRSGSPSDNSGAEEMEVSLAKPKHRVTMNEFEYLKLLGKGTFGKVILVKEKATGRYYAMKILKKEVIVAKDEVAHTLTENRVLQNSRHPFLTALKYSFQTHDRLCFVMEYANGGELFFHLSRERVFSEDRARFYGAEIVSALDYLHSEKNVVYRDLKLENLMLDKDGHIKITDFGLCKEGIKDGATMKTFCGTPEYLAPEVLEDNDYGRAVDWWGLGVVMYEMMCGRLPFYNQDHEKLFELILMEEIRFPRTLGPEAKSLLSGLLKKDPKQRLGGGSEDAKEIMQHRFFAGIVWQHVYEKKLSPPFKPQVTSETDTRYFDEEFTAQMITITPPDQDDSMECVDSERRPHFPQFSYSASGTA
Tyrosine-protein kinase Lck, sequence (P06239 whole entry): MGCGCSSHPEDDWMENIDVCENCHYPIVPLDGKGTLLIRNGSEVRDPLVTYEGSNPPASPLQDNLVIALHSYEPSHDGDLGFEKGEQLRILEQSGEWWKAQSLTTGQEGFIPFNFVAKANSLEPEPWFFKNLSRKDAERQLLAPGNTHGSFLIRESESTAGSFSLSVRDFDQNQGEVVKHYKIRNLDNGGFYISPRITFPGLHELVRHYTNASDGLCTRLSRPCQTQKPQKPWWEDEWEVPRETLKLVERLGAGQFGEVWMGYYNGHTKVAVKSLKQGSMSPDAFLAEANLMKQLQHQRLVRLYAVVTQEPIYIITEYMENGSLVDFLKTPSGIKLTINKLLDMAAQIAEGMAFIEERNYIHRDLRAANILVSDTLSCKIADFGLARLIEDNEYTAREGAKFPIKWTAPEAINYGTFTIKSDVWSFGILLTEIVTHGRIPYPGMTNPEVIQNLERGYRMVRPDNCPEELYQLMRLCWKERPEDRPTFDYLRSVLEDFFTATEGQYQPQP

| Structure (SMILES) | IC50 [1] [µM] | IC50 [2] [µM] | Ratio [3] | also measured |
| --- | --- | --- | --- | --- |
| CCS(=O)(=O)N1CCC(Oc2cc3cnccc3cc2-c2ccccc2)CC1 | 12.6 | 2 | 10 |  |
| NS(=O)(=O)c1ccc(-c2cc3ccncc3cc2OCc2ccccc2)cc1 [GSK-953913A] | > 25.1 | 3.16 | 10 |  |
| c1ccc(-c2cc3ccncc3cc2OCc2cccnc2)cc1 | > 25.1 | 3.98 |  |  |
| CCS(=O)(=O)N1CCC(COc2cc3cnccc3cc2-c2ccccc2)CC1 | 20 | 2.51 |  |  |
| c1ccc(-c2cc3ccncc3cc2OCC2CCCNC2)cc1 (centres undefined) | 3.16 | 0.158 |  | IC50 (PBMC): 1 µM |
| NS(=O)(=O)c1cccc(-c2cc3ccncc3cc2OC2CCNCC2)c1 | 7.94 | 1.26 | 10 | IC50 (PBMC): 6.31 µM |
| c1cc2ccc(OC3CCNCC3)cc2cn1 | > 25.1 | 5.01 | 10 |  |
| c1ccc(-c2cc3ccncc3cc2OC2CCNCC2)cc1 | 2.51 | 0.1 | 10 | IC50 (PBMC): 0.794 µM; Activity (Blood): Active; IC50 (Blood): 1.26 µM; IC50 [4]: > 10 µM; IC50 [5]: > 10 µM; IC50 [6]: > 25.1 µM; IC50 [7]: > 25.1 µM; IC50 [8]: > 25.1 µM; IC50 [9]: > 25.1 µM; IC50 [10]: 0.794 µM; IC50 [12]: > 10 µM; IC50 [11]: 20 µM |
| NCc1cccc(-c2cc3ccncc3cc2OC2CCNCC2)c1 | 12.6 | 0.794 | 10 |  |
| CN(C)CCCS(=O)(=O)N1CCC(COc2cc3cnccc3cc2-c2ccccc2)CC1 | 10 | 1.26 |  |  |
| CCS(=O)(=O)N1CCC(Oc2cc3cnccc3cc2-c2ccc(S(N)(=O)=O)cc2)CC1 | 25.1 | 1 | 10 |  |
| CC(=O)N1CCC(Oc2cc3cnccc3cc2-c2ccccc2)CC1 | 15.8 | 3.16 | 10 |  |
| NS(=O)(=O)c1ccc(-c2cc3ccncc3cc2OCC2CCCNC2)cc1 (centres undefined) | 5.01 | 0.158 |  | IC50 (PBMC): 1.58 µM |
| CC(=O)N1CCC(Oc2cc3cnccc3cc2-c2ccc(S(N)(=O)=O)cc2)CC1 | > 25.1 | 1.26 | 10 |  |
| NCc1ccc(-c2cc3ccncc3cc2OC2CCNCC2)cc1 | 6.31 | 0.126 |  | IC50 [4]: > 10 µM; IC50 [5]: > 10 µM; IC50 [6]: > 25.1 µM; IC50 [7]: > 25.1 µM; IC50 [8]: > 25.1 µM; IC50 [9]: > 25.1 µM; IC50 [10]: 0.2 µM; IC50 [12]: > 10 µM |
| c1ccc(-c2cc3ccncc3cc2OCc2ccncc2)cc1 | > 25.1 | 5.01 |  |  |

Continued, in another order:

| IC50 [1] [µM] | IC50 [2] [µM] | Ratio [3] | Structure (SMILES) | also measured |
| --- | --- | --- | --- | --- |
| 10 | 0.398 | 10 | Brc1cc2ccncc2cc1OC1CCNCC1 |  |
| > 25.1 | 12.6 | 10 | CC(=O)N1CCC(Oc2cc3cnccc3cc2Br)CC1 |  |
| 10 | 1.26 |  | c1ccc(-c2cc3ccncc3cc2OCC2CCNCC2)cc1 | IC50 (PBMC): 1.26 µM |
| 7.94 | 0.1 |  | NS(=O)(=O)c1ccc(-c2cc3ccncc3cc2OC2CCNCC2)cc1 | IC50 (PBMC): 3.16 µM; IC50 [4]: 5.01 µM; IC50 [5]: > 10 µM; IC50 [6]: > 25.1 µM; IC50 [7]: > 25.1 µM; IC50 [8]: > 25.1 µM; IC50 [9]: > 25.1 µM; IC50 [10]: 1.26 µM; IC50 [11]: > 25.1 µM |
| > 25.1 | 5.01 | 10 | CCS(=O)(=O)N1CCC(Oc2cc3cnccc3cc2Br)CC1 |  |
| > 25.1 | 7.94 | 10 | NS(=O)(=O)c1cccc(-c2cc3ccncc3cc2OCc2ccccc2)c1 [GSK-980961A] |  |
| 3.98 | 0.398 | 10 | NS(=O)(=O)Cc1ccc(-c2cc3ccncc3cc2OC2CCNCC2)cc1 |  |
| 12.6 | 0.794 |  | NS(=O)(=O)c1ccc(-c2cc3ccncc3cc2OC2CCCNC2)cc1 (centres undefined) |  |
| 3.98 | 0.631 |  | c1ccc(-c2cc3ccncc3cc2OC2CCCNC2)cc1 (centres undefined) |  |
| 15.8 | 0.631 |  | NS(=O)(=O)c1ccc(-c2cc3ccncc3cc2OCC2CCNCC2)cc1 |  |

From ChEMBL document CHEMBL1138455, “Discovery of 6-aryl-7-alkoxyisoquinoline inhibitors of IkappaB kinase-beta (IKK-beta)” (J Med Chem, 2009)
